This note sets out measurements from ChEMBL document CHEMBL1143574, “N-[18F] fluoroethylpiperidin-4ylmethyl acetate, a novel lipophilic acetylcholine analogue for PET measurement of brain acetylcholinesterase activity” (J Med Chem, 2005).

Data set [1] can be described thus: First-order hydrolysis rate constant in rat cerebral cortical homogenate at a unit tissue concentration (g/mL) without inhibitor. It counts as ADME, tissue-based. In short, it runs like this:
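Rat (Wistar, male, 8 wk, 210-230 g, n=3) cerebral cortex homogenized in ice-cold 0.1 M phosphate buffer pH 7.4 and diluted. Labeled ester (15 kBq) added to start reaction. Unchanged ester and metabolite separated by TLC and quantified by phosphor imaging. Rate = −ln(A2/A1)/(T2−T1)/C. Statistics by Games-Howell test.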

Data set [2] can be described thus: (§1) Partition coefficient (logP) measured in a mixture of 1-octanol/phosphate buffer (0.1 M, pH 7.4). It counts as physicochemical. In a few lines: (§2)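 Labeled ester or metabolite added to 1:1 1-octanol/0.1 M phosphate buffer pH 7.4, shaken vigorously, equilibrated 1 h at room temperature. Phase radioactivity counted by gamma or liquid scintillation counter, purity checked by TLC. Value = organic/aqueous concentration ratio.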

Data set [3] can be described thus: as §1. Type of data set: physicochemical. In short, it runs like this: as §2
This is another data set of the same source.

Data set [4] has as its target T1, Acetylcholinesterase (Rattus norvegicus) (UniProt P37136).
T1 sequence (whole entry): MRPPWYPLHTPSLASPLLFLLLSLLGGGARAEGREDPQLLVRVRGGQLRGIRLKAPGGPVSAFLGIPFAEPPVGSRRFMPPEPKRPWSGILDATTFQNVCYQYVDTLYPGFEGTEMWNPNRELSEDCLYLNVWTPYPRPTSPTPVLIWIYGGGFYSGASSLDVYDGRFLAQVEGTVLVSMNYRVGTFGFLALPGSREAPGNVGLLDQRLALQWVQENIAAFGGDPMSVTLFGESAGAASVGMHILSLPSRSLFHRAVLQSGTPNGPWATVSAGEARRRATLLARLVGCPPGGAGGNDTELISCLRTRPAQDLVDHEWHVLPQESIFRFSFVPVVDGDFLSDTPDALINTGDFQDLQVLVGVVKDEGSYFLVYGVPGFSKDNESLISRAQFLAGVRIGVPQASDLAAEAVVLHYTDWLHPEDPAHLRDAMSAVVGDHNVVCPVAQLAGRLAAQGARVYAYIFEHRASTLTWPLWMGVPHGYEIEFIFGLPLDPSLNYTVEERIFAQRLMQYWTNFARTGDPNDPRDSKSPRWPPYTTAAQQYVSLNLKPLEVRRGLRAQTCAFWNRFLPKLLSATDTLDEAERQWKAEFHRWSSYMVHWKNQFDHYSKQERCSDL
As to the kind of experiment: Specificity for rat brain acetylcholinesterase as rate of hydrolysis using BW284c51. In a few lines: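 Rat cerebral cortex homogenate (Wistar, male, 8 wk, n=3) in 0.1 M phosphate buffer pH 7.4, run with labeled ester (15 kBq) with or without BW284c51 (30 nM). Hydrolysis rate measured by TLC and phosphor imaging of remaining ester. Specificity = […].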

Setting [5] is: tested as the 18F-labelled form.
[6] abbreviates: tested as the 11C-labelled form.

The structures appear in SMILES notation.

On to `CCC(=O)OC1CCN([11CH3])CC1`, for which the Total rate in data set [1] came out at 0.41 min⁻¹. For the same compound, the logD in data set [2] was -0.22; in data set [3], -2.2.
The like results for `CC(=O)OCC1CCN(CC[18F])CC1` were, in that order, 1.67 min⁻¹, 0.04 and -1.3.
As to `CC(=O)OCC1CCN(CCF)CC1`, the Specificity in data set [4] (setting [5]) is 86%.
Regarding `CC(=O)OC1CCN(CC[18F])CC1`, the Total rate in data set [1] was 0.1 min⁻¹. Further, the logD is -0.11 in data set [2] and -1.9 in data set [3].
`CC(=O)OC1CCN(C)CC1` gave a Specificity in data set [4] (setting [6]) of 97%.
Compound `CC(=O)OC1CCN([11CH3])CC1` displayed a Total rate in data set [1] of 1.73 min⁻¹. In addition, the results for the logD in data set [2] and in data set [3] were -0.3 and -2.2, respectively.
As for `CCC(=O)OC1CCN(C)CC1`, the Specificity in data set [4] (setting [6]) was determined as 82%.
`CC(=O)OC1CCN(CCF)CC1` showed a Specificity in data set [4] (setting [5]) of 65%.
